The source of these data is paper PMC5826771 (Molecular pharmaceutics, 2017).

Where a SMILES comes first, the peptide text is derived from it. [ ]: non-standard residue; d: D form. Sar = CNCC(=O)O

Assay [1] concerns the target T1, hPepT1 (Homo sapiens, UniProt P46059).
T1 sequence (P46059 1-708): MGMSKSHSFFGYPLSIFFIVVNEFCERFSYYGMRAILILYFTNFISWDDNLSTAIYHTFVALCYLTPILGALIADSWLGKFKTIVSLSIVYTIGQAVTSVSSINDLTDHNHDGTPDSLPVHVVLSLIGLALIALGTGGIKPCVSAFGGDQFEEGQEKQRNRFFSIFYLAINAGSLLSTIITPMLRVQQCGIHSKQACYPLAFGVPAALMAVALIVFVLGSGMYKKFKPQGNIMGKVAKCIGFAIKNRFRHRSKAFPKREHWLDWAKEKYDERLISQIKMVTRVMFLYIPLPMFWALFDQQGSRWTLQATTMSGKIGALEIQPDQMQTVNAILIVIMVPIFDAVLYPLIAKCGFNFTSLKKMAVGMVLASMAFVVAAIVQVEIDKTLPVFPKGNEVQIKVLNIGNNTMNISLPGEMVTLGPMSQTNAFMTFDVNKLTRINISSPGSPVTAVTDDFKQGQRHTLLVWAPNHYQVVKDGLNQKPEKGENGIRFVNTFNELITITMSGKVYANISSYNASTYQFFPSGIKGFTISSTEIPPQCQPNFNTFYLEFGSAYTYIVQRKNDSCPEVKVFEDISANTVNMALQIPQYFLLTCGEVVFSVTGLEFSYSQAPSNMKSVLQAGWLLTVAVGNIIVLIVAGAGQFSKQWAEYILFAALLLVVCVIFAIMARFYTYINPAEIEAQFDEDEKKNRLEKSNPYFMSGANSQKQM
The class given is cell-based. The settings on record: hPepT1-expressing oocytes; for induction of inward current (in words): pH 6.0, voltage clamp −50 mV. In a few lines:
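Stage V–VI X. laevis oocytes were collagenase-treated, defolliculated, held at 18 °C in modified Barth's medium with gentamicin, and injected with 50 ng hPepT1 cRNA, with water-injected controls. TEVC clamped at −50 mV under pH 7.5 buffer, then NaCl buffer pH 6.0 ± test compound to steady state, then washout. Induced current = steady-state difference, expressed relative to 1 mM or 250 µM glycylsarcosine currents.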

Assay [2] deals with T1, hPepT1. The class given is cell-based.
The target of assay [3] is T1, hPepT1. The conditions noted are these: cited from earlier work.

With `Nc1ccc(CC(=O)O)cc1` [4-amino PA, 4-amino phenyl acetic acid], the “induction of inward current (in words)” value at hPepT1 [1] is “induced significant inward currents”.
`COC(=O)[C@H](Cc1ccccc1)NC(=O)[C@@H](N)CC(=O)O` [aspartame] (H-Asp-Phe-OMe): the 50% inhibitory concentration (IC50) on hPepT1 [2] turned out to be 3.9 mM. For the same compound, at hPepT1 [3], the “identified as hPepT1 inhibitor” value is given as “inhibitor”. Besides, the “induction of inward current (in words)” value at hPepT1 [1] is listed as “induced significant inward currents”.
As for `CN(CC(=O)O)C(=O)CN` [glycylsarcosine] (H-Gly-[Sar]-OH), the induced inward current on hPepT1 [1] (1 mM, buffer pH 6.0, clamped at −50 mV) is on record as 300–400 nA.
